{"data": "Assay results of several laboratories", "cell line": "CCRF-CEM", "effect on": "cell growth or viability", "note": "Compare with care: the assays were run in different laboratories."}
{"SMILES": "COc1ccc(-c2cn(-c3cc(=O)oc4ccc(Br)cc34)nn2)cc1", "setting": "48 h", "endpoint": "CC50", "value": "9800 nM"}
{"SMILES": "COc1ccc(C(=O)/C=C/c2ccc3ccccc3c2)cc1S(N)(=O)=O", "test": "SRB", "setting": "48 h", "endpoint": "GI50", "value": "2600 nM"}
{"SMILES": "COc1cc(-c2cn(-c3cc(=O)oc4ccc(Cl)cc34)nn2)cc(OC)c1OC", "setting": "48 h", "endpoint": "CC50", "value": "37200 nM"}
{"SMILES": "COc1cccc(Oc2ccccc2NC(=O)CNC(=O)c2cccc3ccccc23)c1", "test": "SRB", "setting": "48 h", "endpoint": "GI50", "value": "363 nM"}
{"SMILES": "O=C1C(=Cc2ccc(F)c(F)c2)CN(C(=O)C(Cl)Cl)CC1=Cc1ccc(F)c(F)c1", "test": "imaging", "setting": "24 h", "endpoint": "CC50", "value": "99.3 nM"}
{"SMILES": "COc1ccc(C(=O)/C=C/c2cccc(Cl)c2Cl)cc1S(N)(=O)=O", "test": "SRB", "setting": "10 µM", "endpoint": "inhibition", "value": "99%"}
{"SMILES": "O=C1C(=Cc2ccc(Cl)c(Cl)c2)CN(C(=O)C(Cl)Cl)CC1=Cc1ccc(Cl)c(Cl)c1", "test": "imaging", "setting": "24 h", "endpoint": "CC50", "value": "93.2 nM"}
{"SMILES": "O=C(CN1C(=O)SC(=Cc2ccccn2)C1=O)Nc1nc2ccccc2s1", "test": "MTT", "setting": "48 h", "endpoint": "CC50", "value": "11900 nM"}
